High-throughput results as filed in PubChem.
Sampled rows, rich in hits. Any-hit rate of the full collection: about 5.8%.
14-3-3 Bad PPI: disrupts binding of bovine 14-3-3 zeta to phospho-Bad peptide. TR-FRET 14-3-3zeta/Dy647-pBad peptide displacement, 1 h. P63103. 0.71% of 220,000 active. AID 781. inhibition, % at 21.7 µM;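 active = inhibition above about 70%, limit read from the data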
Target sequence (P63103 whole entry, looked up): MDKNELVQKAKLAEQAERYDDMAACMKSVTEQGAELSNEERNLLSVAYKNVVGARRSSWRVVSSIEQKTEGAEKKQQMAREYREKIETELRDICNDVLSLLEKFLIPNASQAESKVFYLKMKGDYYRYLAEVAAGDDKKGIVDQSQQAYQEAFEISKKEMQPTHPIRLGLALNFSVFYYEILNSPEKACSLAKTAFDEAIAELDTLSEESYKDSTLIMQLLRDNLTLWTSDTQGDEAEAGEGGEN
RBBP9 inhibitor: blocks human serine hydrolase RBBP9; O75884; recombinant RBBP9, FP-Rh probe fluorescence polarization; inhibition, % at 7.94 µM; 0.2% of 220,000 active;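 active = inhibition above the campaign mean of all tested compounds plus 3 SD, cut at about 14% in these data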
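Test system – recombinant human RBBP9 · Input – RBBP9 2.5 µM in dispensing solution, pre-mixing · Medium – Tris buffer pH 8.0, NaCl, Pluronic · Schedule – preincubation 30 min plus labeling 45 min at 25 °C · Measured by – fluorescence polarization · Measure – % inhibition · Controls – DMSO and no-protein wells · Replicates – one well per compound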
p47phox inh: inhibitors of human p47phox binding | 0.53% of 220,000 active | inhibition, % at 24.7 µM | p47phox/p22phox peptide binding, fluorescence polarization, 2 h;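 active = inhibition above about 30%, limit read from the data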
WT yeast gro inh: growth inhibition of WT yeast, mitochondrial fusion screen | AID 1362 | 2.1% of 190,000 active | inhibition, % at 10 µM | mitochondrial fusion phenotypic screen, WT strain; in the data active = inhibition above about 58%; tested in S. cerevisiae
Cl transport mod: modulators of human KCC2 chloride dependent transport. Q9H2X9. KCC2 cells, thallium flux FluoZin-2 fluorescence. B-score of Tl+ flux slope (higher = more flux/activation; lower = inhibition) at 10 µM. 2.2% of 190,000 active. AID 1456;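 active = thallium flux slope and its plate-corrected score both differing from the plate sample mean at a set confidence after two filtering rounds, in either direction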;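 note: slope of fluorescence scaled to starting intensity during 10 to 20 s after thallium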
ROMK primary: modulates human ROMK potassium channel activity; Tet-inducible ROMK, thallium flux fluorescence; actives lie on both sides; B-score at 10 µM; 2% of 130,000 active; AID 1918;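 active = signal ratio slope over the read window, or its plate-corrected B-score, at least 3 SD from the plate mean, either direction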;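 note: B-score of the F/F0 ratio slope over 7 to 12 s after thallium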
Target sequence (P48048 whole entry, looked up): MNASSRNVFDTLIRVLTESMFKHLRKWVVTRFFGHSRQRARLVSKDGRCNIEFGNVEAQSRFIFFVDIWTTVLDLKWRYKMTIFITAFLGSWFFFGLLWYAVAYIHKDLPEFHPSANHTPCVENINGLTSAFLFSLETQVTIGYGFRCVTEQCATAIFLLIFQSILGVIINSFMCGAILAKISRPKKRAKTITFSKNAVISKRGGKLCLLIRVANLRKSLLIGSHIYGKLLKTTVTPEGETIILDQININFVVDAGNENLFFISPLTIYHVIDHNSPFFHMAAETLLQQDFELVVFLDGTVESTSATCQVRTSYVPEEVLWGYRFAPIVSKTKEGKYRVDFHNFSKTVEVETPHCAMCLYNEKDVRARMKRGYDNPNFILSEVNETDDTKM
KCC2 secondary: KCC2 (human) modulation, secondary assay | shares compounds with Cl transport mod | HEK293-KCC2, thallium flux, FluoZin2 fluorescence; stronger effect = higher value | normalised thallium flux (F/F0 slope) at 10 µM | 15% of 3,700 active;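 active = thallium flux slope above the same plate's solvent-only control mean plus 3 SD; inconclusive = the two replicate wells disagree; inactive = no significant difference from solvent-only control wells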
KCC2 bumet counter: thallium flux persisting under bumetanide in KCC2 cells, counter-screen secondary assay; shares compounds with Cl transport mod; HEK293-KCC2 + bumetanide/ouabain, thallium flux FluoZin2; stronger effect = higher value; normalized thallium flux at 10 µM; 49% of 3,700 active;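 active = thallium entry rate above the same plate's blocked-transporter control wells by more than 3 SD; inconclusive = the two repeat wells disagree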;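 note: raw slope of fluorescence over initial fluorescence between 10 and 20 s after thallium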
KCC2 sec2: KCC2 (human) modulation, second secondary assay | normalized thallium flux at 10 µM | HEK293-KCC2, thallium flux FluoZin2 fluorescence; actives lie on both sides; F/F0 rise rate, 10–20 s post-thallium | shares compounds with Cl transport mod | 23% of 3,700 active | AID 1715;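 active = thallium flux slope more than 3 SD above or below the plate's solvent-only control mean, mostly below; inconclusive = the two repeat wells disagreed; inactive = no significant shift from solvent-only controls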
HEK293 Tl flux: parental HEK flux effect, counter-screen; shares compounds with Cl transport mod; HEK293 parental cells, thallium flux FluoZin2, ouabain; baseline-ratio fluorescence slope, 10–20 s after thallium; thallium flux rate (normalised fluorescence) at 10 µM; 46% of 3,700 active; AID 1716;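 active = thallium flux rate significantly above the same plate's solvent-only control wells, beyond their mean plus 3 SD; inconclusive = the two replicate wells gave conflicting results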
KCC2 ouabain: confirmation of human KCC2 modulators with ouabain. AID 1717. 48% of 3,700 active. HEK293-KCC2, thallium flux FluoZin2 fluorescence; bidirectional: low = inhibitor, high = activator. raw Tl+ flux slope (below DMSO = inhibition, above = activation) at 10 µM. shares compounds with Cl transport mod;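 active = thallium flux slope beyond 3 SD from same-plate DMSO control mean in most replicates, usually higher, sometimes lower; inconclusive = repeat tests gave conflicting results; inactive = no significant difference from controls in most replicates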;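 note: slope of initial-normalized fluorescence between seconds 10 and 20 after thallium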
HEK counter2: parental HEK flux effect, counter-screen 2. shares compounds with Cl transport mod. HEK293 parental, thallium flux FluoZin-2 fluorescence slope. thallium flux slope at 10 µM. 33% of 3,700 active. AID 1718;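 active = thallium flux slope above the same plate's solvent-control mean plus 3 SD in both duplicate wells; inconclusive = duplicate wells that disagreed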;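 note: run without ouabain in cells lacking the KCC2 cotransporter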
Hits are given with their value; . = inactive; ? = inconclusive; / = not tested or not shown.

SMILES | 14-3-3 Bad PPI | RBBP9 inhibitor | p47phox inh | WT yeast gro inh | Cl transport mod | ROMK primary | KCC2 secondary | KCC2 bumet counter | KCC2 sec2 | HEK293 Tl flux | KCC2 ouabain | HEK counter2
COc1cc(C2NC(=O)NC(C)=C2[N+](=O)[O-])cc(OC)c1OC (stereo not drawn) | . | . | . | / | . | . | / | / | / | / | / | /
COc1cc(Cl)c(C)cc1NC(=O)CN(C)Cc1cccc(OC)c1OC | . | . | . | 59.2 | -3.57 | . | . | . | . | 0.00614 | . | ?
O=C(NC(=S)NCc1cccnc1)c1cc2ccccc2o1 | . | . | . | . | 42 | . | 0.03 | 0.088 | 0.049 | 0.049 | 0.053 | 0.048
CC(C)N1C(=S)SC(C)(C)C1NO (stereo not drawn) | . | . | . | . | . | / | / | / | / | / | / | /
CC(=O)Nc1ccc(S(=O)(=O)Nc2cccc(-c3nc4ccccc4o3)c2)cc1 | . | . | . | . | / | . | . | ? | . | . | . | .
O=C(NNc1nc(-c2ccccc2)cs1)c1ccco1 | . | . | . | . | -6.2 | . | ? | ? | 0.019 | ? | 0.012 | .
CCc1c(O)nc(SCC(=O)Nc2ccc(C)cc2)n(C2CCCCC2)c1=O | . | . | . | . | / | . | . | . | . | . | 0.016 | .
CSCCC(NC(=O)COc1ccccc1)C(=O)O (stereo not drawn) | . | . | . | . | . | . | / | / | / | / | / | /
CN(C)CCCOC(=O)COc1ccc(Br)cc1 | . | . | . | / | . | . | / | / | / | / | / | /
COc1cc(/C=C2/C(=O)NN(c3cccc(C)c3)C2=O)cc([N+](=O)[O-])c1O | . | . | . | . | . | . | / | / | / | / | / | /
O=C(Nc1ccc([N+](=O)[O-])cc1)N1CCCCC1 | . | . | . | . | . | . | / | / | / | / | / | /
CC(C)NC(=O)Cn1cc(C(=O)COc2ccccc2)c2ccccc21 | . | . | . | . | . | . | / | / | / | / | / | /
COC(=O)c1ccc(NC(=O)CSC2=NC(=O)C(c3ccccc3)C(=O)N2)cc1 (stereo not drawn) | . | . | . | . | 9.2 | . | . | ? | . | . | . | ?
Cc1ccc(-c2n[nH]c(=O)c3ccccc23)cc1S(=O)(=O)NCCN1CCOCC1 | . | . | . | . | . | . | . | 0.00869 | . | 0.00878 | . | ?
O=C(NNC(=S)NC1CCCCC1)c1ccccc1O | . | . | . | . | . | . | / | / | / | / | / | /
Cc1cc([N+](=O)[O-])nn1CCCC(=O)NCc1ccc(F)cc1 | . | . | . | . | . | . | / | / | / | / | / | /
Cc1cc(C(=O)NC(=S)Nc2ccccc2N2CCOCC2)ccc1[N+](=O)[O-] | . | . | . | . | 5.4 | . | . | 0.01 | . | ? | ? | ?
O=C(CCn1c(=O)oc2ccccc21)N1CCc2ccccc21 | . | . | . | . | / | . | . | . | . | . | ? | .
O=C(NC(=S)NNC(=O)c1cc2ccccc2cc1O)c1ccco1 | . | . | . | . | 48 | . | 0.021 | 0.073 | . | 0.05 | 0.058 | 0.014
CCOC(=O)N1CCC(NC(=O)c2cc(C(=O)NCc3ccc(F)cc3)ccc2CO)CC1 | . | . | . | . | . | / | / | / | / | / | / | /
O=C(NCCN1CCC(Cc2ccccc2)CC1)C1CCCN(S(=O)(=O)c2cnc[nH]2)C1 (stereo not drawn) | . | . | . | . | -4.03 | / | . | . | . | . | . | .
N#Cc1c2ccccc2nc2ccccc12 | . | . | . | / | / | / | / | / | / | / | / | /
Cc1cc(C)n2nc(N)c(N=Nc3ccc(Cl)cc3)c2n1 | . | . | . | . | . | . | / | / | / | / | / | /
C/C(=N\NC(=S)NCc1ccccc1)c1ccc(Cl)s1 | . | . | . | . | 10 | . | . | 0.017 | . | ? | 0.026 | .
CN(c1ccccc1)c1ccc(/C=C(\CCC(=O)O)c2nc3ccccc3s2)cc1[N+](=O)[O-] | . | . | . | . | -6.9 | . | . | . | 0.021 | . | 0.012 | .
SMILES | 14-3-3 Bad PPI | RBBP9 inhibitor | p47phox inh | WT yeast gro inh | Cl transport mod | ROMK primary | KCC2 secondary | KCC2 bumet counter | KCC2 sec2 | HEK293 Tl flux | KCC2 ouabain | HEK counter2
CC(C)Oc1cccc(-c2cc(C(=O)NC(=S)N(C)c3ccccc3C(=O)O)c3ccccc3n2)c1 | . | . | . | . | 4.4 | / | ? | 0.02 | . | 0.011 | ? | 0.014
O=C(O)c1cc(N2C(=O)CCC2=O)ccc1NCc1cccnc1 | . | . | . | / | . | / | / | / | / | / | / | /
C/C(=N\NC(=O)c1ccncc1)c1cc2ccccc2o1 | . | . | . | . | 11 | . | ? | 0.024 | . | 0.028 | 0.032 | ?
S=C(N/N=C/c1ccc(Cl)c(Cl)c1)Nc1ccccc1Cl | . | . | . | . | 3.9 | . | . | 0.03 | . | 0.016 | 0.032 | 0.012
C(=N\Nc1nc(-c2ccccc2)cs1)/c1ccco1 | . | . | . | . | -4.3 | / | . | . | ? | . | 0.015 | .
COc1ccc(CC(=O)Nc2ccc(-c3nc4cc(C)ccc4o3)c(O)c2)cc1OC | . | . | . | . | -5.4 | / | . | . | . | . | . | .
COC(=O)C1=C(C(=O)OC)[C@@H]2N(Cc3ccccc3)c3ccccc3[C@@]23C[C@@H](C(=O)OC)N(C(C)=O)C3=N1 | . | / | . | / | -1.13 | / | . | . | . | . | . | .
Cc1ccc(Oc2ncnc(N)c2[N+](=O)[O-])cc1C | . | . | . | . | . | . | / | / | / | / | / | /
Cc1ccc(C)c(C2=NNC(=NCc3ccccc3)SC2)c1 | . | . | . | . | 8.9 | . | . | 0.038 | . | ? | 0.033 | ?
CN1C(=S)SC(C)(C)C1NO (stereo not drawn) | . | . | . | . | -4.66 | . | . | . | . | . | . | .
O=C(CN(Cc1ccccc1)S(=O)(=O)c1ccc2c(c1)OCCO2)Nc1ccc2c(c1)OCCO2 | . | . | . | . | / | / | . | . | 0.025 | 0.0062 | ? | .
Cc1cccc(NC(=S)N/N=C/c2cccn2Cc2ccc(F)cc2)c1 | . | . | . | . | 6.3 | . | . | 0.0088 | ? | . | . | .
CCc1c(-c2n[nH]c(=S)n2Cc2ccccc2)csc1C | . | . | . | . | 14 | / | ? | 0.066 | . | 0.017 | 0.035 | 0.011
O=C(COC(=O)C1COc2ccccc2O1)NC(=O)NC1CCCC1 (stereo not drawn) | . | . | . | . | . | . | / | / | / | / | / | /
